From ChEMBL document CHEMBL1127433, “N6-substituted adenosine receptor agonists. Synthesis and pharmacological activity as potent antinociceptive agents” (J Med Chem, 1994)
The source made the active and inactive calls. No cut-off for these calls is given here.

Tests used:
Mus musculus = test: Effective dose for phenylbenzoquinone-induced writhing in mice after peroral administration expressed as analgesic activity.; format: functional
Method in brief: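 Mice dosed orally (0.5 mL/20 g); 1 h later given 0.02% phenylbenzoquinone in hydroalcoholic solution ip (0.20-0.24 mL). Writhings and stretches counted from minute 5 to minute 10. Six animals per group. Inhibition taken against the control mean; ED50 (50% decrease) by linear regression.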

[1] = molecular target: T1, Adenosine A2 receptor (Rattus norvegicus) (UniProt P29276+P30543); test: Percent displacement from adenosine A2 receptor at 10e-5 M in rat striatal membrane in vitro.; format: cell membranes
[2] = molecular target: T1, Adenosine A2 receptor (Rattus norvegicus); test: Percent displacement from adenosine A2 receptor at 10e-7 M in rat striatal membrane in vitro.; format: cell membranes; conditions: Striatum
[3] = molecular target: T2, Adenosine receptor A1 (Rattus norvegicus) (UniProt P25099); test: Percent displacement from adenosine A1 receptor at 10e-5 M in rat brain membrane in vitro.; format: cell membranes
T2 sequence (whole entry): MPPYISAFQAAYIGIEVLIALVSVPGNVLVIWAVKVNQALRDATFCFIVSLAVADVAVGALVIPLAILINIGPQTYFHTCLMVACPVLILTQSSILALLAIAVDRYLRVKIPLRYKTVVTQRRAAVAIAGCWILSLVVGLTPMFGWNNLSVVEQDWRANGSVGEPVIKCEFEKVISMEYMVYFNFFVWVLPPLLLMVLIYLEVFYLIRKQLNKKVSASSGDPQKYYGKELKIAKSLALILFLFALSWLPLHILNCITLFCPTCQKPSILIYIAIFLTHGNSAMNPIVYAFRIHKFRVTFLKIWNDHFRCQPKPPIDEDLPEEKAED

[4] = molecular target: T2, Adenosine receptor A1 (Rattus norvegicus); test: Percent displacement from adenosine A1 receptor at 10e-7 M in rat brain membrane in vitro.; format: cell membranes
Adenosine receptor A1 = molecular target: T3, Adenosine receptor A1 (Rattus norvegicus, UniProt P25099); test: Binding affinity for adenosine A1 receptor in vitro using rat brain membranes.; format: cell membranes
T3 sequence (P25099 whole entry): T2 sequence (whole entry)
Method in brief: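 Whole rat brain membranes, homogenized in 50 mM Tris-HCl pH 7.4 and spun at 1090g then 48000g, pretreated with adenosine deaminase 1 U/mL for 30 min. Nonspecific binding defined with 10 μM PIA. Separated by GF/B filtration and scintillation counted, in triplicate. IC50 from log-logit regression, Ki via Cheng-Prusoff, one experiment.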

Adenosine A2 receptor = Adenosine A2 receptor (Rattus norvegicus, UniProt P29276+P30543); test: Binding affinity for adenosine A2 receptor in vitro using rat striatal membrane.; format: cell membranes
Method in brief: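 Rat striatal membranes in 50 mM Tris-HCl, 10 mM MgCl2, pH 7.7, adenosine deaminase treated (1 U/mL, 30 min). Incubated with [3H]NECA (4 nM, 50 μL) plus 0.11 μM cyclopentyladenosine and competitor for 60 min at 25 °C. Nonspecific binding defined with 5 μM NECA. GF/B filtration, scintillation counting, triplicate. IC50 from log-logit regression, Ki via Cheng-Prusoff, one experiment.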

Compound	ED50 (Mus musculus; po)	Displacement [1]	Displacement [2]	Displacement [3]	Displacement [4]	Ki (Adenosine receptor A1)	Ki (Adenosine A2 receptor)	ED50 (Mus musculus)
CC(Cc1cn(C2CCCC2)c2ccccc12)Nc1ncnc2c1ncn2C1O[C@H](C(=O)NC2CC2)[C@@H](O)[C@H]1O (some centres not stated)	2.2 mg/kg	85%	21%	96%	45%	–	–	–
O=C(NC1CC1)[C@H]1OC(n2cnc3c(NCCc4cn(CCN5CCOCC5)c5ccccc45)ncnc32)[C@H](O)[C@@H]1O (some centres not stated)	> 30 mg/kg	88%	20%	100%	52%	–	–	–
Cc1ccc(C)c(Cn2c(C)c(CCNc3ncnc4c3ncn4C3O[C@H](C(=O)NC4CC4)[C@@H](O)[C@H]3O)c3ccccc32)c1 (some centres not stated)	1.2 mg/kg	60%	7%	56%	5%	–	–	–
Cc1ccc(C)c(Cn2cc(C(C)CNc3ncnc4c3ncn4[C@@H]3O[C@H](C(=O)NC4CC4)[C@@H](O)[C@H]3O)c3ccccc32)c1 (some centres not stated)	0.9 mg/kg	61%	0%	97%	28%	200 nM	2500 nM	–
Cc1c(CCNc2ncnc3c2ncn3[C@@H]2O[C@H](C(=O)NC3CC3)[C@@H](O)[C@H]2O)c2ccccc2n1C1CCCC1	0.5 mg/kg	92%	6%	77%	15%	895 nM	2180 nM	–
O=C(NC1CC1)[C@H]1OC(n2cnc3c(NCCc4cn(Cc5ccc(Cl)s5)c5ccccc45)ncnc32)[C@H](O)[C@@H]1O (some centres not stated)	26.2 mg/kg	82%	6%	100%	47%	–	–	–
O=C(NC1CC1)[C@H]1O[C@@H](n2cnc3c(NCCc4cn(CCN5CCCC5)c5ccccc45)ncnc32)[C@H](O)[C@@H]1O	44.2 mg/kg	95%	53%	100%	96%	7.5 nM	58 nM	–
O=C(NC1CC1)[C@H]1OC(n2cnc3c(NCCc4cn(Cc5ccc(Cl)cc5)c5ccccc45)ncnc32)[C@H](O)[C@@H]1O (some centres not stated)	0.9 mg/kg	91%	30%	98%	46%	50 nM	320 nM	–
O=C(NC1CC1)[C@H]1OC(n2cnc3c(NCCc4cn(Cc5ccccc5)c5ccccc45)ncnc32)[C@H](O)[C@@H]1O (some centres not stated)	18.1 mg/kg	94%	41%	99%	35%	40 nM	270 nM	–
OC[C@H]1OC(n2cnc3c(NCCc4cn(Cc5c(Cl)cccc5Cl)c5ccccc45)ncnc32)[C@H](O)[C@@H]1O (some centres not stated)	–	91%	35%	92%	15%	–	–	inactive
Cc1ccccc1Cn1cc(CCNc2ncnc3c2ncn3C2O[C@H](C(=O)NC3CC3)[C@@H](O)[C@H]2O)c2ccccc21 (some centres not stated)	< 3 mg/kg	93%	27%	98%	40%	–	–	–
Cc1ccc(C)c(Cn2cc(CCNc3ncnc4c3ncn4C3O[C@H](C(=O)NC4CC4)[C@@H](O)[C@H]3O)c3ccccc32)c1 (some centres not stated)	2.4 mg/kg	85%	9%	93%	26%	140 nM	670 nM	–
Cn1cc(CCNc2ncnc3c2ncn3C2O[C@H](C(=O)NC3CC3)[C@@H](O)[C@H]2O)c2ccccc21 (some centres not stated)	3 mg/kg	91%	29%	99%	76%	–	270 nM	–
Cc1ccc(C)c(Cn2cc(CCNc3ncnc4c3ncn4[C@@H]3O[C@H](C(=O)NC4CC4)[C@@H](O)[C@H]3O)c3cc(C)ccc32)c1	0.9 mg/kg	70%	3%	100%	50%	62 nM	890 nM	–
C=CCn1cc(CCNc2ncnc3c2ncn3C2O[C@H](C(=O)NC3CC3)[C@@H](O)[C@H]2O)c2ccccc21 (some centres not stated)	5.3 mg/kg	80%	17%	100%	56%	39 nM	280 nM	–
Cc1ccc(C)c(Cn2cc(CCNc3ncnc4c3ncn4C3O[C@H](C(=O)NCCN4CCOCC4)[C@@H](O)[C@H]3O)c3ccccc32)c1 (some centres not stated)	> 60 mg/kg	19%	0%	5%	5%	–	–	–
Cc1ccc(C)c(Cn2cc(CC(C)Nc3ncnc4c3ncn4C3O[C@H](C(=O)NC4CC4)[C@@H](O)[C@H]3O)c3ccccc32)c1 (some centres not stated)	3.6 mg/kg	84%	9%	96%	21%	180 nM	2200 nM	–
O=C(NC1CC1)[C@H]1OC(n2cnc3c(NCCc4c(-c5ccccc5)[nH]c5ccccc45)ncnc32)[C@H](O)[C@@H]1O (some centres not stated)	27.1 mg/kg	71%	10%	84%	20%	–	–	–
O=C(NC1CC1)[C@H]1OC(n2cnc3c(NCCc4cn(CCN5CCCCC5)c5ccccc45)ncnc32)[C@H](O)[C@@H]1O (some centres not stated)	7.3 mg/kg	96%	44%	99%	90%	8.3 nM	120 nM	–
OC[C@H]1O[C@@H](n2cnc3c(NCCc4cn(Cc5ccc(Cl)cc5)c5ccccc45)ncnc32)[C@H](O)[C@@H]1O	40.8 mg/kg	97%	59%	100%	71%	11 nM	140 nM	–
COc1ccccc1Cn1cc(CCNc2ncnc3c2ncn3C2O[C@H](C(=O)NC3CC3)[C@@H](O)[C@H]2O)c2ccccc21 (some centres not stated)	2.3 mg/kg	89%	23%	100%	42%	170 nM	810 nM	–
COc1ccc(Cn2cc(CCNc3ncnc4c3ncn4C3O[C@H](C(=O)NC4CC4)[C@@H](O)[C@H]3O)c3ccccc32)cc1 (some centres not stated)	71.6 mg/kg	100%	59%	98%	42%	–	–	–
O=C(NC1CC1)[C@H]1OC(n2cnc3c(NCCc4cn(Cc5ccccn5)c5ccccc45)ncnc32)[C@H](O)[C@@H]1O (some centres not stated)	–	–	–	–	–	39 nM	390 nM	–
COCCn1cc(CCNc2ncnc3c2ncn3[C@@H]2O[C@H](C(=O)NC3CC3)[C@@H](O)[C@H]2O)c2ccccc21	1.2 mg/kg	90%	19%	98%	61%	23 nM	370 nM	–
O=C(NC1CC1)[C@H]1O[C@@H](n2cnc3c(NCCc4cn(C5CCCC5)c5ccccc45)ncnc32)[C@H](O)[C@@H]1O	1.5 mg/kg	90%	28%	96%	21%	110 nM	350 nM	–
Cc1ccc(C)c(Cn2cc(CCNc3ncnc4c3ncn4[C@@H]3O[C@H](C(=O)NC4CC4)[C@@H](O)[C@H]3O)c3cc(Cl)ccc32)c1	6.3 mg/kg	77%	10%	99%	47%	150 nM	660 nM	–
CNC(=O)[C@H]1O[C@@H](n2cnc3c(NCCc4cn(Cc5cc(C)ccc5C)c5ccccc45)ncnc32)[C@H](O)[C@@H]1O	10.2 mg/kg	68%	0%	80%	12%	1400 nM	3000 nM	–
Cc1ccc(C)c(Cn2cc(CCNc3ncnc4c3ncn4[C@@H]3O[C@H](C(N)=O)[C@@H](O)[C@H]3O)c3ccccc32)c1	> 30 mg/kg	61%	0%	87%	17%	510 nM	2600 nM	–
COc1ccc2c(c1)c(CCNc1ncnc3c1ncn3C1O[C@H](C(=O)NC3CC3)[C@@H](O)[C@H]1O)cn2Cc1cc(C)ccc1C (some centres not stated)	46.3 mg/kg	91%	17%	100%	16%	–	–	–
